These results are taken from ChEMBL document CHEMBL5537160, “Design, Synthesis, Pharmacology, and In Silico Studies of (1S,2S,3S)-2-((S)-Amino(carboxy)methyl)-3-(carboxymethyl)cyclopropane-1-carboxylic Acid (LBG30300): A Picomolar Potency Subtype-Selective mGlu2 Receptor Agonist” (J Med Chem, 2024).

Calls of active or inactive are those of the source. The rule behind the calls is not given here.

Holding throughout (type): functional, cell-based
Experiment [1] addresses T1, Metabotropic glutamate receptor 3 (Rattus norvegicus, UniProt P31422). The experiment is described as follows: Agonist activity at rat mGlu3 transfected in HEK293 cells assessed as inositol phosphate accumulation.
The target in experiment [2] is Metabotropic glutamate receptor 5 (Rattus norvegicus) (UniProt P31424). The experiment is described as follows: Antagonist activity at rat mGlu5 transfected in HEK293 cells by IP-one HTRF assay. In short, it runs like this: (§1)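 HEK293 cells transiently electroporated with rat receptor plasmid plus EAAC1 Glu transporter, plated 150 000 cells/well on polyornithine, serum-free Glutamax DMEM ≥2 h before assay. At 24 h, washed in Krebs buffer and stimulated 30 min with compound in 50 mM LiCl. IP1 read by HTRF, at least duplicates, EC50 from 2–5 experiments.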
For orientation: TR-FRET usually uses a lanthanide donor and a delayed reading to cut background.

Experiment [3] concerns the target Metabotropic glutamate receptor 3 (Rattus norvegicus) (UniProt P31422). The experiment is described as follows: Antagonist activity at rat mGlu3 transfected in HEK293 cells co-transfected with chimeric Gqi9 incubated for 30 mins by IP-one HTRF assay.
The target in experiment [4] is Metabotropic glutamate receptor 8 (Rattus norvegicus) (UniProt P70579). Nature of the experiment: Antagonist activity at rat mGlu8 transfected in HEK293 cells co-transfected with chimeric Gqi9 incubated for 30 mins by IP-one HTRF assay. In short, it runs like this: (§2)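 Rat group II/III receptor co-electroporated into HEK293 with chimeric Gqi9 and EAAC1 transporter, serum-free medium ≥2 h pre-assay. At 24 h post-transfection, Krebs wash, then 30 min compound exposure with 50 mM LiCl. IP1 accumulation quantified by HTRF kit, at least duplicate runs, mean of 2–5 experiments.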

In experiment [5] the target is Metabotropic glutamate receptor 5 (Rattus norvegicus, UniProt P31424). Nature of the experiment: Agonist activity at rat mGlu5 transfected in HEK293 cells by IP-one HTRF assay. In short, it runs like this: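 HEK293 cells transiently electroporated with rat receptor plasmid plus the high-affinity Glu transporter EAAC1. Cells were grown in DMEM with 10% FBS and seeded on polyornithine-coated wells at 150 000 cells/well. Medium was switched to serum-free Glutamax DMEM ≥2 h before assay. At 24 h cells were washed in Krebs buffer and stimulated 30 min with agonist plus 50 mM LiCl. IP1 read by IP-One HTRF; ≥ duplicates.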

In experiment [6] the target is Metabotropic glutamate receptor 4 (Rattus norvegicus) (UniProt P31423). Nature of the experiment: Antagonist activity at rat mGlu4 transfected in HEK293 cells co-transfected with chimeric Gqi9 incubated for 30 mins by IP-one HTRF assay. In short, it runs like this: as §2
Experiment [7] addresses Metabotropic glutamate receptor 7 (Rattus norvegicus) (UniProt P35400). The experiment is described as follows: Antagonist activity at rat mGlu7 transfected in HEK293 cells co-transfected with chimeric Gqi9 incubated for 30 mins by IP-one HTRF assay. A digest of the protocol:
as §2

Experiment [8] concerns the target Metabotropic glutamate receptor 6 (Rattus norvegicus) (UniProt P35349). Nature of the experiment: Antagonist activity at rat mGlu6 transfected in HEK293 cells co-transfected with chimeric Gqi9 incubated for 30 mins by IP-one HTRF assay. In short, it runs like this:
as §2

Experiment [9] addresses Metabotropic glutamate receptor 2 (Rattus norvegicus) (UniProt P31421). The experiment is described as follows: Antagonist activity at rat mGlu2 transfected in HEK293 cells co-transfected with chimeric Gqi9 incubated for 30 mins by IP-one HTRF assay.
Experiment [10] addresses Metabotropic glutamate receptor 1 (Rattus norvegicus) (UniProt P23385). The experiment is described as follows: Antagonist activity at rat mGlu1 transfected in HEK293 cells by IP-one HTRF assay. In short, it runs like this: as §1
In experiment [11] the target is T1, Metabotropic glutamate receptor 3. The experiment is described as follows: Agonist activity at SNAP tagged rat mGlu3 transfected HEK293 cells preincubated with antagonist LY-341495 followed by compound addition by TR-FRET assay.
The target of experiment [12] is T2, Metabotropic glutamate receptor 2 (Rattus norvegicus, UniProt P31421). The experiment is described as follows: Agonist activity at SNAP tagged rat mGlu2 transfected HEK293 cells by TR-FRET assay. The settings on record: read-out: EC50.
The target in experiment [13] is T2, Metabotropic glutamate receptor 2. Nature of the experiment: Agonist activity at rat mGlu2 transfected in HEK293 cells co-transfected with chimeric Gqi9 incubated for 30 mins by IP-one HTRF assay. The settings on record: read-out: EC50. A digest of the protocol: as §2
In experiment [14] the target is T1, Metabotropic glutamate receptor 3. The experiment is described as follows: Agonist activity at rat mGlu3 transfected in HEK293 cells co-transfected with chimeric Gqi9 incubated for 30 mins by IP-one HTRF assay.

T1 sequence (P31422 whole entry): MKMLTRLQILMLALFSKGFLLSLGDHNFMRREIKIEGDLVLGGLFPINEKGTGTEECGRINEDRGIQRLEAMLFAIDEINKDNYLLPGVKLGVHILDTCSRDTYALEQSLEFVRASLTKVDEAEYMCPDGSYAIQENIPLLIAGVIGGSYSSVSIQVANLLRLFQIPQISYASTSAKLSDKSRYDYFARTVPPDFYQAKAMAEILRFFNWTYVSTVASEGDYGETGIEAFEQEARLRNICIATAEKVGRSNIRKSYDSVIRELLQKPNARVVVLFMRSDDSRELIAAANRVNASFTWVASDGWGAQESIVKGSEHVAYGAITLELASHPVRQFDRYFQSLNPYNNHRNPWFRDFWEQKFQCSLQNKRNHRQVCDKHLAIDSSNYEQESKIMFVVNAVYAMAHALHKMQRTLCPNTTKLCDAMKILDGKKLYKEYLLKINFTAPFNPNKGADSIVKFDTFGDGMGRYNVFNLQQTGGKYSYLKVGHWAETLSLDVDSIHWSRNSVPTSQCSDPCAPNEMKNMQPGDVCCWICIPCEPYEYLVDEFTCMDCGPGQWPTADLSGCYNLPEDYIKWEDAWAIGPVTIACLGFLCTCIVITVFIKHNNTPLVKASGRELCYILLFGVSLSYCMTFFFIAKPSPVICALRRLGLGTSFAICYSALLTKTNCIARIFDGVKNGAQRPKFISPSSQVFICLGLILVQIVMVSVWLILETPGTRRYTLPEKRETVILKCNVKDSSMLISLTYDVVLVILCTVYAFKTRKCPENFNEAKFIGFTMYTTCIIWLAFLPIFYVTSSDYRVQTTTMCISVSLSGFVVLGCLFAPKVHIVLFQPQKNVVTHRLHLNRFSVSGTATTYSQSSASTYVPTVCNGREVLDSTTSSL
Metabotropic glutamate receptor 2 (Rattus norvegicus), sequence (P31421 19-872 limits assumed): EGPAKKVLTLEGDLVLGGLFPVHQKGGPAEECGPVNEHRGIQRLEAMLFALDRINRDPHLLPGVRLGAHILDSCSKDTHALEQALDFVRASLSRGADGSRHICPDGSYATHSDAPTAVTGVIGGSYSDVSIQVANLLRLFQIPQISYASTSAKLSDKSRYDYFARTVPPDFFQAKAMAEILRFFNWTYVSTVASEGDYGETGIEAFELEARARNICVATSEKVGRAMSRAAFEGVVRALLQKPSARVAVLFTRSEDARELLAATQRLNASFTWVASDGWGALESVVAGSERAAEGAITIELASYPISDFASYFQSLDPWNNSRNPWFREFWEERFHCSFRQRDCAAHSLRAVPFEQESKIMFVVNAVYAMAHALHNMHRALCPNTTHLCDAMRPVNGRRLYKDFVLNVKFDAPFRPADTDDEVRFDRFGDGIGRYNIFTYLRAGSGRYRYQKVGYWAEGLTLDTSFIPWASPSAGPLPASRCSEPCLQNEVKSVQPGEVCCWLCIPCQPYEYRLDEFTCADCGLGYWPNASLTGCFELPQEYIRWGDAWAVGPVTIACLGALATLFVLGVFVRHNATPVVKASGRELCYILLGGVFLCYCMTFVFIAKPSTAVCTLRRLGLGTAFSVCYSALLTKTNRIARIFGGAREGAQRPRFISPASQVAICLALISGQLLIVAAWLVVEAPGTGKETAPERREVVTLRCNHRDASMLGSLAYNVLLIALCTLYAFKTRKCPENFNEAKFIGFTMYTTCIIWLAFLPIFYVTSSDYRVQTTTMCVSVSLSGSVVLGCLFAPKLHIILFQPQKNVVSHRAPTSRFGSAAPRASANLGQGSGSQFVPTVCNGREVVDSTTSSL
Metabotropic glutamate receptor 6 (Rattus norvegicus), sequence (P35349 whole entry): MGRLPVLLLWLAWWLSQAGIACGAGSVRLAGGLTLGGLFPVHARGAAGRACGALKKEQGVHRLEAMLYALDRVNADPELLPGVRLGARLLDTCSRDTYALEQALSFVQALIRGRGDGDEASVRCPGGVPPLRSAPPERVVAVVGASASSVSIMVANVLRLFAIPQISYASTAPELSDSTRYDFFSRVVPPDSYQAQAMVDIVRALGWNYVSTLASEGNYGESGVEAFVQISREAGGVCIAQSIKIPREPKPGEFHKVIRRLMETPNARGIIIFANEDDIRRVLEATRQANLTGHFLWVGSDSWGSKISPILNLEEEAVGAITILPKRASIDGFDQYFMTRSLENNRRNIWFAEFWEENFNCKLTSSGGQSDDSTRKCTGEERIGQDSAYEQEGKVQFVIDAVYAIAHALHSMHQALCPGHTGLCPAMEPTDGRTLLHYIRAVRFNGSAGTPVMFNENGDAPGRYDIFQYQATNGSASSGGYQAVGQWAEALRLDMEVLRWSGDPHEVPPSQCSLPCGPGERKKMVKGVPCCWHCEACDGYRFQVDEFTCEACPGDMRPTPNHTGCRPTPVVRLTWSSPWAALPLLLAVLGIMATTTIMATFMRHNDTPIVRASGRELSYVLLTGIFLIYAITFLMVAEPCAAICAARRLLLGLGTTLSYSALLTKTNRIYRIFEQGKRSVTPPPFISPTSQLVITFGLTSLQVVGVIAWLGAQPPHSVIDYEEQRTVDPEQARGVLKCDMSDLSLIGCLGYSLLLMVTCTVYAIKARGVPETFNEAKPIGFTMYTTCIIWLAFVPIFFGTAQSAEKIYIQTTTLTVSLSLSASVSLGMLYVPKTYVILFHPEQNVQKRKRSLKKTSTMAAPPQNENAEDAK
Metabotropic glutamate receptor 5 (Rattus norvegicus), sequence (P31424 21-1203 limits assumed): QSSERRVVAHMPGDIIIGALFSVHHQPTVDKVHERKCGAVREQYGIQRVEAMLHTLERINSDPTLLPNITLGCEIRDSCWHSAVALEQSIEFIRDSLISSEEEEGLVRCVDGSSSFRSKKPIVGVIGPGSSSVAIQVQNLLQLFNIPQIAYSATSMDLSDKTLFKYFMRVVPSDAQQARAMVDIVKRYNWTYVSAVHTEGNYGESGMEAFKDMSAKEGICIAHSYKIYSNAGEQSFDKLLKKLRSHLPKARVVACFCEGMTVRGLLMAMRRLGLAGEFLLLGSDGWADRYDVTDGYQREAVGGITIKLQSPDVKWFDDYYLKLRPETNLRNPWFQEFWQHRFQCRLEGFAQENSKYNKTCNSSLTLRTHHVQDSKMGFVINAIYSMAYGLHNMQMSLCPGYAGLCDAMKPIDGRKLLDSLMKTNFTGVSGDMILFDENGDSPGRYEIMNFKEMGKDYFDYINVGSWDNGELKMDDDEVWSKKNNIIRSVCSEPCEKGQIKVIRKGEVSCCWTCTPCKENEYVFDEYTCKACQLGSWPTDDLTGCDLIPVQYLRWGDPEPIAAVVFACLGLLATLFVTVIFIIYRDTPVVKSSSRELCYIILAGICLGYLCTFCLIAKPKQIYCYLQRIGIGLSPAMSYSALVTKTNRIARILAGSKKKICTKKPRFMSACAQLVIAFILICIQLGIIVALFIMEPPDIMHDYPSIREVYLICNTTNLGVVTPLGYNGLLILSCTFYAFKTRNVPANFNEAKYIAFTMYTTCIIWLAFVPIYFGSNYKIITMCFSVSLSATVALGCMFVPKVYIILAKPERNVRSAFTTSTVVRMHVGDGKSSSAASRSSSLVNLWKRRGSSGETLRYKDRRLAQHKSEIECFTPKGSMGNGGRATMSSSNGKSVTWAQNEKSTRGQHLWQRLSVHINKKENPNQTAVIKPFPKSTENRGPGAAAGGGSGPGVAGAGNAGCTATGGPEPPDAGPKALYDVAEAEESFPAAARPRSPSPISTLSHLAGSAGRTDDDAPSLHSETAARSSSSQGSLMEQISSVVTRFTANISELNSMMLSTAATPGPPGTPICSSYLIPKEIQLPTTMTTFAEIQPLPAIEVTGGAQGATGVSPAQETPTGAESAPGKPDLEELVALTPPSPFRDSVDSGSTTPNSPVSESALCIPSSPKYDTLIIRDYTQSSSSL
T2 sequence (P31421 whole entry): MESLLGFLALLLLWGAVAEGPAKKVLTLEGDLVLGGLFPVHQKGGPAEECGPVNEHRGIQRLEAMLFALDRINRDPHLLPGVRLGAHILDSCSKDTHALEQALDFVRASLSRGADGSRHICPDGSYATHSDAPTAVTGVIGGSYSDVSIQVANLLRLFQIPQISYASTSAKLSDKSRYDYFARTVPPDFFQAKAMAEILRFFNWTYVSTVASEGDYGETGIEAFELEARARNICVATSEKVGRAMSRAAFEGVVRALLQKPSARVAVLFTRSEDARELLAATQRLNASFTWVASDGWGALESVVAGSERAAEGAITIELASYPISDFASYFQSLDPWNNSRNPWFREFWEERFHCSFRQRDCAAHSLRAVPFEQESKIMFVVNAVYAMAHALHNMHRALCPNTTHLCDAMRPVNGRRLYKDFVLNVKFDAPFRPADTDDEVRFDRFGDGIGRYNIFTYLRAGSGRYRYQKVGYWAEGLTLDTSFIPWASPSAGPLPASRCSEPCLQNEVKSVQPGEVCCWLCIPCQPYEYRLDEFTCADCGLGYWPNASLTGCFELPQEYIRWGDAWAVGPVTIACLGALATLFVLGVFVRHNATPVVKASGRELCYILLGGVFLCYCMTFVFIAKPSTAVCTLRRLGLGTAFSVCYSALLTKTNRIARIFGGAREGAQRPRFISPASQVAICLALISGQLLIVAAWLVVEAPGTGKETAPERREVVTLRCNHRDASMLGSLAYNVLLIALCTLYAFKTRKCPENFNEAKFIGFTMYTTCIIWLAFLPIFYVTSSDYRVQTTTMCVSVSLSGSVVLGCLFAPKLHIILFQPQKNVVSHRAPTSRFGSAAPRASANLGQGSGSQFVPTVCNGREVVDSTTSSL

For the compound `N[C@H](C(=O)O)C1[C@@H](C(=O)O)[C@@H]1C(=O)O` (stereo partly drawn), in [1], the EC50 turned out to be 90 nM.

As to `N[C@@H](Cn1oc(=O)[nH]c1=O)C(=O)O` [QUISQUALATE], the result in experiment [2], in experiment [3], in [4], in experiment [6], in experiment [7] and in [8] was inactive. The result in experiment [9] and in experiment [10] was inactive. Moreover, the EC50 in experiment [5] (read-out: EC50) was 27 nM; in [5] (read-out: pEC50 (converted)) it was 40.7 nM.

For `COc1cccc(C(=O)N[C@H]2C[C@@](N)(C(=O)O)[C@@H]3[C@@H](C(=O)O)[C@@H]32)c1`, the figures for the EC50 in [11] and in experiment [12] were 32 nM and 2820 nM, respectively.

As to `N[C@@]1(C(=O)O)CO[C@H]2[C@H](C(=O)O)[C@H]21` [LY-379268], the EC50 in [13] turned out to be 1 nM; in experiment [14], 10 nM. Moreover, the outcome in experiment [2], in [3], in [4], in experiment [6], in [7] and in experiment [8] was inactive. Moreover, the outcome in experiment [9] and in experiment [10] was inactive.
